What was measured:
[1] = system: LNCaP; experiment: Antiproliferative activity against human LNCAP cells assessed as decrease in cell viability after 3 days by WST assay; format: functional, cell-based; settings: 72 h
Method in brief: (§1)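 Cells were seeded at 3,200 per well. PC-3 and LNCaP were grown in RPMI-1640 and DU-145 in EMEM, each with 10% FBS and 1% penicillin/streptomycin, at 37 °C and 5% CO2. Cells were exposed for 3 days to at least five concentrations, with DMSO as vehicle control. WST-1 reagent was then added for 3 h at 37 °C and absorbance read at 430 nm. IC50 came from linear inhibition, averaged over triplicates.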

[2] = system: PWR-1E; experiment: Potency index, ratio of curcumin IC50 to test compound IC50 for human PWR-1E cells expressing androgen receptor and PSA; format: functional
[3] = system: DU-145; experiment: Antiproliferative activity against human DU145 cells assessed as decrease in cell viability after 3 days by WST assay; format: functional, cell-based; settings: DU-145, 72 h; method in brief: as §1
[4] = system: LNCaP; experiment: Potency index, ratio of curcumin IC50 to test compound IC50 for human LNCAP cells; format: functional
[5] = system: DU-145; experiment: Potency index, ratio of curcumin IC50 to test compound IC50 for human DU145 cells; format: functional
[6] = system: PWR-1E; experiment: Antiproliferative activity against human PWR-1E cells expressing androgen receptor and PSA assessed as decrease in cell viability after 3 days by WST assay; format: functional, cell-based; settings: 72 h
Method in brief: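 Non-malignant prostate epithelial PWR-1E (adenovirus 12/SV40-immortalized) was seeded at 5,000 per well. Cells were exposed for 3 days at 37 °C in a CO2 incubator to at least five concentrations, with DMSO as vehicle control. WST-1 reagent was then added for 3 h at 37 °C and absorbance read at 430 nm. IC50 came from linear inhibition, as the mean of triplicate determinations.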

[7] = system: PC-3; experiment: Potency index, ratio of curcumin IC50 to test compound IC50 for human PC3 cells; format: functional
[8] = system: PC-3; experiment: Antiproliferative activity against human PC3 cells assessed as decrease in cell viability after 3 days by WST assay; format: functional, cell-based; settings: PC-3, 72 h; method in brief: as §1
[9] = Retention time of the compound; format: physicochemical
[10] = Drug level in human liver microsomes treated with (1E,4E)-1-(1-(sec-Butyl)1H-imidazol-2-yl)-5-(2-methyl-4-(trifluoromethyl)thiazol-5-yl)penta-1,4-dien-3-one at 10 mM after 60 mins by UHPLC analysis; format: ADME, microsome
Method in brief: (§2)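 Pooled human liver microsomes in potassium phosphate buffer (pH 7.4) with NADPH solutions A and B were preincubated for 5 min at 37 °C. Compound was then added from a 10 mM stock (3 μL into 300 μL total) and incubated 60 min at 37 °C. Reactions were quenched with an equal volume of methanol and centrifuged (10,000 × g, 4 min, 4 °C). Supernatant went to UHPLC–high-resolution MS for metabolite identification.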

[11] = Drug level in human liver microsomes treated with (1E,4E)-1-(1-Ethyl1H-benzo[d]imidazol-2-yl)-5-(2-methyl-4-(trifluoromethyl)thiazol-5-yl)penta-1,4-dien-3-one at 10 mM after 60 mins by UHPLC analysis; format: ADME, microsome; settings: 1 h; method in brief: as §2
[12] = Plasma concentration in Sprague-Dawley rat at 10 mg/kg administered via oral gavage measured at 1 hr by HPLC-MS/MS analysis; format: ADME, organism-based
[13] = Tmax in Sprague-Dawley rat at 10 mg/kg administered via oral gavage by HPLC-MS/MS analysis; format: ADME, organism-based; settings: in vivo
[14] = system: PC-3; experiment: Induction of apoptosis in human PC3 cells assessed as late apoptotic/necrotic cells at 6 uM after 16 hrs by F2N12S/CYTOX AADvanced double staining-based flow cytometric method (reference value: 3%); format: functional
[15] = system: PC-3; experiment: Induction of apoptosis in human PC3 cells assessed as early apoptotic cells at 6 uM after 16 hrs by F2N12S/CYTOX AADvanced double staining-based flow cytometric method (reference value: 2%); format: functional
[16] = Plasma concentration in Sprague-Dawley rat at 10 mg/kg administered via oral gavage measured at 6 hrs by HPLC-MS/MS analysis; format: ADME, organism-based
[17] = system: PC-3; experiment: Induction of apoptosis in human PC3 cells assessed as viable cells at 4 uM after 16 hrs by F2N12S/CYTOX AADvanced double staining-based flow cytometric method (reference value: 95%); format: functional; settings: PC-3, 16 h, read-out: Activity
[18] = system: PC-3; experiment: Induction of apoptosis in human PC3 cells assessed as viable cells at 2 uM after 16 hrs by F2N12S/CYTOX AADvanced double staining-based flow cytometric method (reference value: 95%); format: functional; settings: PC-3, 16 h, read-out: Activity
[19] = AUC in Sprague-Dawley rat at 10 mg/kg administered via oral gavage by HPLC-MS/MS analysis; format: ADME, organism-based; settings: in vivo
[20] = system: PC-3; experiment: Induction of apoptosis in human PC3 cells assessed as viable cells at 8 uM after 16 hrs by F2N12S/CYTOX AADvanced double staining-based flow cytometric method (reference value: 95%); format: functional; settings: PC-3, 16 h, read-out: Activity
[21] = Plasma concentration in Sprague-Dawley rat at 10 mg/kg administered via oral gavage measured after 1 day by HPLC-MS/MS analysis; format: ADME, organism-based
[22] = system: PC-3; experiment: Induction of apoptosis in human PC3 cells assessed as late apoptotic/necrotic cells at 2 uM after 16 hrs by F2N12S/CYTOX AADvanced double staining-based flow cytometric method (reference value: 3%); format: functional
[23] = Antiproliferative activity against human LNCaP95 cells expressing androgen receptor splice variants assessed as decrease in cell viability after 5 days by trypan blue exclusion assay; format: functional, cell-based; settings: LNCaP-95, 120 h
[24] = system: PC-3; experiment: Induction of apoptosis in human PC3 cells assessed as viable cells at 15 uM after 16 hrs by F2N12S/CYTOX AADvanced double staining-based flow cytometric method (reference value: 95%); format: functional; settings: PC-3, 16 h, read-out: Activity
[25] = system: PC-3; experiment: Induction of apoptosis in human PC3 cells assessed as viable cells at 10 uM after 16 hrs by F2N12S/CYTOX AADvanced double staining-based flow cytometric method (reference value: 95%); format: functional; settings: PC-3, 16 h, read-out: Activity
[26] = system: PC-3; experiment: Cell cycle arrest in human PC3 cells assessed as accumulation at G0/G1 phase at 4 uM after 24 hrs by propidium iodide staining-based flow cytometric method (reference value: 59 to 62%); format: functional
[27] = Plasma concentration in Sprague-Dawley rat at 10 mg/kg administered via oral gavage measured at 3 hrs by HPLC-MS/MS analysis; format: ADME, organism-based
[28] = system: Rattus norvegicus; experiment: Acute toxicity in Sprague-Dawley rat assessed as mortality at 10 mg/kg administered via oral gavage after 48 hrs; format: organism-based; settings: in vivo
Method in brief: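 Male Sprague-Dawley rats (250–300 g, n = 4) each received a single 10 mg/kg oral gavage dose. The vehicle was 5% DMSO, 40% polyethylene glycol 400 and 55% saline. Blood was drawn from the lateral tail vein at 1, 3, 6 and 24 h for plasma drug levels. Toxicity was scored as observed deaths after dosing.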

[29] = system: PC-3; experiment: Induction of apoptosis in human PC3 cells assessed as early apoptotic cells at 8 uM after 16 hrs by F2N12S/CYTOX AADvanced double staining-based flow cytometric method (reference value: 2%); format: functional
[30] = system: VCaP; experiment: Antiproliferative activity against human VCaP cells expressing androgen receptor splice variants assessed as decrease in cell viability after 5 days by trypan blue exclusion assay; format: functional, cell-based; settings: 120 h
[31] = system: PC-3; experiment: Induction of apoptosis in human PC3 cells assessed as early apoptotic cells at 2 uM after 16 hrs by F2N12S/CYTOX AADvanced double staining-based flow cytometric method (reference value: 2%); format: functional
[32] = system: PC-3; experiment: Induction of apoptosis in human PC3 cells assessed as early apoptotic cells at 10 uM after 16 hrs by F2N12S/CYTOX AADvanced double staining-based flow cytometric method (reference value: 2%); format: functional
[33] = system: PC-3; experiment: Induction of apoptosis in human PC3 cells assessed as viable cells at 6 uM after 16 hrs by F2N12S/CYTOX AADvanced double staining-based flow cytometric method (reference value: 95%); format: functional; settings: PC-3, 16 h, read-out: Activity
[34] = system: PC-3; experiment: Induction of apoptosis in human PC3 cells assessed as late apoptotic/necrotic cells at 8 uM after 16 hrs by F2N12S/CYTOX AADvanced double staining-based flow cytometric method (reference value: 3%); format: functional
[35] = system: PC-3; experiment: Induction of apoptosis in human PC3 cells assessed as late apoptotic/necrotic cells at 10 uM after 16 hrs by F2N12S/CYTOX AADvanced double staining-based flow cytometric method (reference value: 3%); format: functional
[36] = system: PC-3; experiment: Induction of apoptosis in human PC3 cells assessed as late apoptotic/necrotic cells at 15 uM after 16 hrs by F2N12S/CYTOX AADvanced double staining-based flow cytometric method (reference value: 3%); format: functional
[37] = system: PC-3; experiment: Cell cycle arrest in human PC3 cells assessed as accumulation at G0/G1 phase at 4 uM after 16 hrs by propidium iodide staining-based flow cytometric method (reference value: 51 to 52%); format: functional
[38] = system: CWR22R; experiment: Antiproliferative activity against human 22Rv1 cells expressing androgen receptor splice variants assessed as decrease in cell viability after 5 days by trypan blue exclusion assay; format: functional, cell-based; settings: 22Rv1, 120 h
[39] = Cmax in Sprague-Dawley rat at 10 mg/kg administered via oral gavage by HPLC-MS/MS analysis; format: ADME, organism-based; set-up: dose 10 mg/kg, route oral; settings: in vivo
[40] = system: PC-3; experiment: Cell cycle arrest in human PC3 cells assessed as accumulation at G2 phase at 4 uM after 24 hrs by propidium iodide staining-based flow cytometric method (reference value: 24%); format: functional
[41] = system: PC-3; experiment: Induction of apoptosis in human PC3 cells assessed as late apoptotic/necrotic cells at 4 uM after 16 hrs by F2N12S/CYTOX AADvanced double staining-based flow cytometric method (reference value: 3%); format: functional
[42] = system: PC-3; experiment: Induction of apoptosis in human PC3 cells assessed as early apoptotic cells at 15 uM after 16 hrs by F2N12S/CYTOX AADvanced double staining-based flow cytometric method (reference value: 2%); format: functional

CCCn1c(/C=C/C(=O)/C=C/c2ccccn2)nc2ccccc21
IC50 [1]: 170 nM | Ratio IC50 [2]: 443 | IC50 [3]: 320 nM | Ratio IC50 [4]: 80 | Ratio IC50 [5]: 82 | IC50 [6]: 20 nM | Ratio IC50 [7]: 102 | IC50 [8]: 250 nM

CCn1c(/C=C/C(=O)/C=C/c2ccccn2)nc2ccccc21
IC50 [1]: 120 nM | Ratio IC50 [2]: 221 | IC50 [3]: 460 nM | Ratio IC50 [4]: 113 | Ratio IC50 [5]: 57 | IC50 [6]: 40 nM | Ratio IC50 [7]: 111 | IC50 [8]: 230 nM

CCC(C)n1cc(O)nc1/C=C/C(=O)/C=C/c1sc(C)nc1C(F)(F)F (stereo not drawn)
Retention_time [9]: 3.32 min | Drug metabolism [10]: Metabolite_Detected

CCn1c(/C=C/C(=O)/C=C(\O)c2sc(C)nc2C(F)(F)F)nc2ccccc21
Drug metabolism [11]: Metabolite_Detected | Retention_time [9]: 4.66 min

CCCn1ccnc1/C=C/C(=O)/C=C/c1nc2ccccc2n1CCC
concentration at 1 h [12]: 114 ng/mL | Tmax [13]: 6 h | Activity [14]: 35% | Activity [15]: 43% | concentration at 6 h [16]: 281 ng/mL | IC50 [1]: 220 nM | viability at 4 µM [17]: 55% | Ratio IC50 [2]: 443 | IC50 [3]: 220 nM | viability at 2 µM [18]: 93% | AUC [19]: 4390 ng·h/mL | viability at 8 µM [20]: 13% | concentration at 24 h [21]: 86 ng/mL | Activity [22]: 4% | Ratio IC50 [4]: 62 | IC50 [23]: 350 nM | viability at 15 µM [24]: 1% | viability at 10 µM [25]: 8% | Ratio IC50 [5]: 119 | Activity [26]: 76% | concentration at 3 h [27]: 196 ng/mL | Activity [28]: Toxic | Activity [29]: 45% | IC50 [30]: 1120 nM | Activity [31]: 3% | IC50 [6]: 20 nM | Activity [32]: 49% | viability at 6 µM [33]: 22% | Ratio IC50 [7]: 254 | Activity [34]: 42% | Activity [35]: 43% | Activity [36]: 47% | Activity [37]: 78% | IC50 [38]: 220 nM | Cmax [39]: 281 ng/mL | Activity [40]: 14% | IC50 [8]: 100 nM | Activity [41]: 23% | Activity [42]: 52%

CCC(C)n1ccnc1/C(O)=C/C(=O)/C=C/c1sc(C)nc1C(F)(F)F (stereo not drawn)
Retention_time [9]: 3.7 min | Drug metabolism [10]: Metabolite_Detected

CCC(C)n1ccnc1/C=C/C(=O)/C=C(\O)c1sc(C)nc1C(F)(F)F (stereo not drawn)
Retention_time [9]: 3.97 min | Drug metabolism [10]: Metabolite_Detected

Cc1nc(C(F)(F)F)c(/C=C/C(=O)/C=C/c2nc3ccccc3n2C(C)C)s1
IC50 [1]: 300 nM | Ratio IC50 [2]: 177 | IC50 [3]: 570 nM | Ratio IC50 [4]: 45 | Ratio IC50 [5]: 46 | IC50 [6]: 50 nM | Ratio IC50 [7]: 75 | IC50 [8]: 340 nM

CCn1c(/C(O)=C/C(=O)/C=C/c2sc(C)nc2C(F)(F)F)nc2ccccc21
Drug metabolism [11]: Metabolite_Detected | Retention_time [9]: 4.54 min
